Assay results collected from several papers.

SMILES | test system | conditions | concentration
CC(C)c1cc(C(=O)NCCN)c2cnn(C(C)C)c2n1 | female BALB/c mouse, plasma | intraperitoneal, 50 mg/kg, 30 min | 2430 ng/mL
O=C1CCC(N2Cc3cc(CO)c(F)cc3C2=O)C(=O)N1 (stereo not drawn) | male CD-1 mouse, plasma | intravenous, 1 mg/kg, 2 h | 8.1 ng/mL
CC1(C)NC(=O)N(c2ccc(F)c(Br)c2)C1=O | male Swiss mouse, plasma | oral, 100 mg/kg, 48 h | 1110 ng/mL
CC(C)n1ncc2c(C(=O)NCC3(C)CNC3)cc(C3CC3)nc21 | female BALB/c mouse, plasma | intraperitoneal, 50 mg/kg, 8 h | 240 ng/mL
Cc1nc2ccc(OCc3ccc(C(F)(F)F)cc3)cc2[nH]1 | male BALB/c mouse, brain | oral, 10 mg/kg, 72 h | 2.7 ng/g
O=C1CCC(N2Cc3cc(C4CCN(Cc5ccccc5)CC4)ccc3C2=O)C(=O)N1 (stereo not drawn) | male CD-1 mouse, plasma | oral, 3 mg/kg, 4.98 min | 49.6 ng/mL
Cc1ccc2c(c1)C(=O)[C@]1(O)CCN(c3ccc4nc(C)ccc4c3)C1=N2 | mouse, plasma | intraperitoneal, 10 mg/kg, 30 min | 700 nM
NCc1cc2c(cc1F)C(=O)N(C1CCC(=O)NC1=O)C2 (stereo not drawn) | male CD-1 mouse, plasma | oral, 10 mg/kg, 1 h | 81 ng/mL
CN(C)C(=O)c1cc2cnc(Nc3ccc(-c4ccc5c(=O)cc(N6CCOCC6)oc5c4)cc3)nc2n1C1CCCC1 | BALB/c mouse, brain | oral, 20 mg/kg, 2 h, single dose | 108 ng/g
CC1(C)NC(=O)N(c2ccc(F)c(S(C)(=O)=O)c2)C1=O | male Swiss mouse, plasma | oral, 100 mg/kg, 1 h | 31900 ng/mL
OCc1nc2ccc(NCc3ccc(C(F)(F)F)cc3)cc2[nH]1 | male BALB/c mouse, brain | intravenous, 1 mg/kg, 6 h | 26.1 ng/g
CC(C)(C)S(=O)(=O)c1cc2c(Nc3ccc4scnc4c3)ncnc2cc1OCCOP(=O)(O)O | BALB/c mouse, plasma | oral, 10 mg/kg, 6 h | 21 ng/mL
